ChEMBL document CHEMBL1148708, “4-amino-5-substituted-3(2H)-pyridazinones as orally active antinociceptive agents: synthesis and studies on the mechanism of action” (2007)

How the values were obtained:
Format in all cases: functional
Mus musculus [1] = species: Mus musculus; test: Effect on Swiss albino mouse assessed as decrease in number of falls in 30 sec after 15 mins of treatment by Rota-Rod test
Summary of the method: (§1)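 Rotarod test in mice: falls from the rotating rod counted over 30 s, before treatment and at 15, 30 and 45 min after oral dosing. CMC vehicle controls.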

Rattus norvegicus [2] = species: Rattus norvegicus; test: Increase in noradrenaline release in Sprague-Dawley rat cerebral cortex after 30 mins by microdialysis technique
Summary of the method: (§2)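 Rat cerebral cortex microdialysis under chloral hydrate anesthesia (400 mg/kg) in a stereotaxic frame, using a vertical concentric probe perfused with solution containing MgCl₂ and 4 mM KCl. About 18 h after surgery, dialysate collected every 20 min and stored at -80 °C. Noradrenaline measured by HPLC with electrochemical detection. Release expressed against a baseline averaged from three samples taken just before drug dosing.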

Mus musculus [3] = species: Mus musculus; test: Effect on Swiss albino mouse assessed as decrease in number of falls in 30 sec after 45 mins of treatment by Rota-Rod test; summary of the method: as §1
Mus musculus [4] = species: Mus musculus; test: Antinociceptive activity in Swiss albino mouse assessed as reduction of number of writhing after 30 mins relative to control
Summary of the method: (§3)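 Writhing counted in the mouse abdominal constriction test after a chemical noxious stimulus. Compounds given per os 30 min before testing. Controls received CMC vehicle. Activity expressed as reduction in number of writhes versus controls.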

Mus musculus [5] = species: Mus musculus; test: Effect on Swiss albino mouse assessed as decrease in number of falls in 30 sec after 30 mins of treatment by Rota-Rod test; summary of the method: as §1
Mus musculus [6] = test: Effect on Swiss albino mouse assessed as decrease in number of falls in 30 sec at 10 mg/kg, po after 45 mins by Rota-Rod test; summary of the method: as §1
Mus musculus [7] = test: Antinociceptive activity in Swiss albino mouse assessed as reduction of number of writhing at 10 mg/kg, po after 30 mins relative to control; summary of the method: as §3
Rattus norvegicus [8] = test: Increase in noradrenaline release in Sprague-Dawley rat cerebral cortex at 10 mg/kg, po after 30 mins by microdialysis technique; summary of the method: as §2
Mus musculus [9] = test: Effect on Swiss albino mouse assessed as decrease in number of falls in 30 sec at 10 mg/kg, po after 15 mins by Rota-Rod test; summary of the method: as §1
Mus musculus [10] = test: Effect on Swiss albino mouse assessed as decrease in number of falls in 30 sec at 10 mg/kg, po after 30 mins by Rota-Rod test; summary of the method: as §1
Mus musculus [11] = test: Antinociceptive activity in Swiss albino mouse assessed as number of writhing in presence of yohimbine at 10 mg/kg, po after 30 mins relative to control
Summary of the method: (§4)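 Mouse abdominal constriction (writhing) test with a chemical pain stimulus. Test drugs given orally 30 min before the test. Yohimbine given at 3 mg kg^-1 ip as α2-adrenoceptor antagonist pretreatment. Writhes counted and compared with CMC vehicle controls. Values are the mean of at least two experiments.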

Mus musculus [12] = test: Effect on Swiss albino mouse assessed as decrease in number of falls in 30 sec at 3 mg/kg, po after 30 mins by Rota-Rod test; summary of the method: as §1
Mus musculus [13] = test: Antinociceptive activity in Swiss albino mouse assessed as reduction of number of writhing at 3 mg/kg, po after 30 mins relative to control; summary of the method: as §3
Mus musculus [14] = test: Effect on Swiss albino mouse assessed as decrease in number of falls in 30 sec at 3 mg/kg, po after 15 mins by Rota-Rod test; summary of the method: as §1
Mus musculus [15] = test: Effect on Swiss albino mouse assessed as decrease in number of falls in 30 sec at 3 mg/kg, po after 45 mins by Rota-Rod test; summary of the method: as §1
Mus musculus [16] = test: Antinociceptive activity in Swiss albino mouse assessed as number of writhing in presence of yohimbine at 3 mg/kg, po after 30 mins relative to control; summary of the method: as §4
Mus musculus [17] = test: Effect on Swiss albino mouse assessed as decrease in number of falls in 30 sec at 20 mg/kg, po after 45 mins by Rota-Rod test; summary of the method: as §1
Mus musculus [18] = test: Effect on Swiss albino mouse assessed as decrease in number of falls in 30 sec at 20 mg/kg, po after 15 mins by Rota-Rod test; summary of the method: as §1
Mus musculus [19] = test: Antinociceptive activity in Swiss albino mouse assessed as reduction of number of writhing at 20 mg/kg, po after 30 mins relative to control; summary of the method: as §3
Mus musculus [20] = test: Antinociceptive activity in Swiss Albino mouse assessed as number of writhing in presence of yohimbine at 20 mg/kg, po after 30 mins relative to control; summary of the method: as §4
Mus musculus [21] = test: Effect on Swiss albino mouse assessed as decrease in number of falls in 30 sec at 20 mg/kg, po after 30 mins by Rota-Rod test; summary of the method: as §1
Mus musculus [22] = test: Antinociceptive activity in Swiss albino mouse assessed as number of writhing in presence of yohimbine at 30 mg/kg, po after 30 mins relative to control; summary of the method: as §4
Rattus norvegicus [23] = test: Increase in noradrenaline release in Sprague-Dawley rat cerebral cortex at 30 mg/kg, po after 30 mins by microdialysis technique; summary of the method: as §2
Mus musculus [24] = test: Effect on Swiss albino mouse assessed as decrease in number of falls in 30 sec at 30 mg/kg, po after 15 mins by Rota-Rod test; summary of the method: as §1
Mus musculus [25] = test: Effect on Swiss albino mouse assessed as decrease in number of falls in 30 sec at 30 mg/kg, po after 45 mins by Rota-Rod test; summary of the method: as §1
Mus musculus [26] = test: Antinociceptive activity in Swiss albino mouse assessed as reduction of number of writhing at 30 mg/kg, po after 30 mins relative to control; summary of the method: as §3
Mus musculus [27] = test: Effect on Swiss albino mouse assessed as decrease in number of falls in 30 sec at 30 mg/kg, po after 30 mins by Rota-Rod test; summary of the method: as §1
Rattus norvegicus [28] = test: Increase in noradrenaline release in Sprague-Dawley rat cerebral cortex at 3 mg/kg, po after 30 mins by microdialysis technique; summary of the method: as §2
Rattus norvegicus [29] = test: Increase in noradrenaline release in Sprague-Dawley rat cerebral cortex at 20 mg/kg, po after 30 mins by microdialysis technique; summary of the method: as §2

CC(=O)[O-].O=CC(O)C(O)C(O)C(O)CO.[Na+] (stereo not given)
Activity (Mus musculus [1]): 3.6 | Activity (Rattus norvegicus [2]): 100% | Activity (Mus musculus [3]): 2.2 | Activity (Mus musculus [4]): 33.2 | Activity (Mus musculus [5]): 3

Cc1nc(-c2c(-c3ccccc3)nn(C)c(=O)c2N)cs1
Activity (Mus musculus [6]): 2 | Activity (Mus musculus [7]): 14.7 | Activity (Rattus norvegicus [8]): 181.3% | Activity (Mus musculus [9]): 3.8 | Activity (Mus musculus [10]): 2.7 | Activity (Mus musculus [11]): 33.6

C=Cc1c(-c2ccccc2)nn(C)c(=O)c1NCC
Activity (Mus musculus [12]): 2.3 | Activity (Mus musculus [13]): 17.4 | Activity (Mus musculus [14]): 3.4 | Activity (Mus musculus [15]): 1.9 | Activity (Mus musculus [16]): 28.1

C=Cc1c(-c2ccccc2)nn(CCCC)c(=O)c1NC
Activity (Mus musculus [17]): 2.5 | Activity (Mus musculus [18]): 4 | Activity (Mus musculus [19]): 21.6 | Activity (Mus musculus [20]): 31.9 | Activity (Mus musculus [21]): 3.3

Cc1nn(C)c(=O)c(N)c1-c1ccn(C)n1
Activity (Mus musculus [22]): 31.7 | Activity (Rattus norvegicus [23]): 188.5% | Activity (Mus musculus [24]): 3.9 | Activity (Mus musculus [25]): 1.8 | Activity (Mus musculus [26]): 15.9 | Activity (Mus musculus [27]): 2.6

Cn1nc(-c2ccccc2)c(-c2cc[nH]n2)c(N)c1=O
Activity (Mus musculus [12]): 2.8 | Activity (Mus musculus [13]): 15.9 | Activity (Mus musculus [14]): 3.7 | Activity (Rattus norvegicus [28]): 168.4% | Activity (Mus musculus [15]): 2.3 | Activity (Mus musculus [16]): 26.5

C=Cc1c(-c2ccncc2)nn(CCCC)c(=O)c1N
Activity (Rattus norvegicus [29]): 97.5% | Activity (Mus musculus [19]): 35.3

C=Cc1c(C)nn(CCCC)c(=O)c1N
Activity (Rattus norvegicus [29]): 95.9% | Activity (Mus musculus [19]): 36.7

C=Cc1c(-c2cccs2)nn(CCCC)c(=O)c1N
Activity (Mus musculus [19]): 25.2

C=Cc1c(-c2ccc(F)cc2)nn(CCCC)c(=O)c1N
Activity (Mus musculus [19]): 33.6

C=Cc1c(-c2ccc(F)cc2)nn(C)c(=O)c1N
Activity (Mus musculus [19]): 27.2

C=Cc1c(C2CCCC2)nn(C)c(=O)c1N
Activity (Mus musculus [7]): 27.7

C=Cc1c(C2CCCCC2)nn(C)c(=O)c1N
Activity (Mus musculus [6]): 2.9 | Activity (Mus musculus [7]): 14.4 | Activity (Rattus norvegicus [8]): 182.1% | Activity (Mus musculus [9]): 4.1 | Activity (Mus musculus [10]): 3.4 | Activity (Mus musculus [11]): 32.5

CCN(CC)c1c(-c2ccn(C)n2)c(-c2ccccc2)nn(C)c1=O
Activity (Mus musculus [19]): 27.1

Cc1nnc(-c2c(-c3ccccc3)nn(C)c(=O)c2N)o1
Activity (Mus musculus [12]): 2.3 | Activity (Mus musculus [13]): 19.5 | Activity (Mus musculus [14]): 2.7 | Activity (Mus musculus [15]): 1.5 | Activity (Mus musculus [16]): 34.2

C=Cc1c(-c2ccncc2)nn(C)c(=O)c1N
Activity (Mus musculus [17]): 2.1 | Activity (Mus musculus [18]): 3.5 | Activity (Mus musculus [19]): 18.7 | Activity (Mus musculus [20]): 34.1 | Activity (Mus musculus [21]): 2.8

C=Cc1c(-c2ccc(Br)cc2)nn(C)c(=O)c1N
Activity (Rattus norvegicus [29]): 107% | Activity (Mus musculus [19]): 35.7

C=Cc1c(C)nn(C)c(=O)c1NC
Activity (Mus musculus [6]): 2 | Activity (Mus musculus [7]): 17.6 | Activity (Mus musculus [9]): 3.7 | Activity (Mus musculus [10]): 2.5 | Activity (Mus musculus [11]): 32

C=Cc1c(C)nn(C)c(=O)c1NCC
Activity (Mus musculus [6]): 2.5 | Activity (Mus musculus [7]): 16.8 | Activity (Rattus norvegicus [8]): 176.2% | Activity (Mus musculus [9]): 3.9 | Activity (Mus musculus [10]): 3.2 | Activity (Mus musculus [11]): 29

Cn1ccc(-c2c(-c3ccccc3)nn(C)c(=O)c2N)n1
Activity (Mus musculus [12]): 3.1 | Activity (Mus musculus [13]): 13.6 | Activity (Mus musculus [14]): 4.2 | Activity (Rattus norvegicus [28]): 190.1% | Activity (Mus musculus [15]): 2.3 | Activity (Mus musculus [16]): 31.1

CCNc1c(-c2ccn(C)n2)c(-c2ccccc2)nn(C)c1=O
Activity (Mus musculus [17]): 2.1 | Activity (Rattus norvegicus [29]): 173.7% | Activity (Mus musculus [18]): 2.6 | Activity (Mus musculus [19]): 14.1 | Activity (Mus musculus [20]): 29.6 | Activity (Mus musculus [21]): 1.8

C=Cc1c(-c2cccs2)nn(C)c(=O)c1N
Activity (Mus musculus [19]): 30.2

COC(=O)[C@@H]1[C@H]2C[C@H]3c4[nH]c5ccccc5c4CCN3C[C@@H]2CC[C@@H]1O [YOHIMBINE]
Activity (Mus musculus [16]): 31.7
